From publication PMC4616004 (International journal for parasitology, 2008)
Where two headings read alike, the source gives them in different places.

Tests used:
[1] = biological target: T1, MBP-CpHDAC3 (recombinant CpHDAC3) (Cryptosporidium parvum, UniProt Q5CPX0); assay: Fluor de Lys fluorogenic deacetylase assay; format: biochemical
T1 sequence (Q5CPX0 1-973): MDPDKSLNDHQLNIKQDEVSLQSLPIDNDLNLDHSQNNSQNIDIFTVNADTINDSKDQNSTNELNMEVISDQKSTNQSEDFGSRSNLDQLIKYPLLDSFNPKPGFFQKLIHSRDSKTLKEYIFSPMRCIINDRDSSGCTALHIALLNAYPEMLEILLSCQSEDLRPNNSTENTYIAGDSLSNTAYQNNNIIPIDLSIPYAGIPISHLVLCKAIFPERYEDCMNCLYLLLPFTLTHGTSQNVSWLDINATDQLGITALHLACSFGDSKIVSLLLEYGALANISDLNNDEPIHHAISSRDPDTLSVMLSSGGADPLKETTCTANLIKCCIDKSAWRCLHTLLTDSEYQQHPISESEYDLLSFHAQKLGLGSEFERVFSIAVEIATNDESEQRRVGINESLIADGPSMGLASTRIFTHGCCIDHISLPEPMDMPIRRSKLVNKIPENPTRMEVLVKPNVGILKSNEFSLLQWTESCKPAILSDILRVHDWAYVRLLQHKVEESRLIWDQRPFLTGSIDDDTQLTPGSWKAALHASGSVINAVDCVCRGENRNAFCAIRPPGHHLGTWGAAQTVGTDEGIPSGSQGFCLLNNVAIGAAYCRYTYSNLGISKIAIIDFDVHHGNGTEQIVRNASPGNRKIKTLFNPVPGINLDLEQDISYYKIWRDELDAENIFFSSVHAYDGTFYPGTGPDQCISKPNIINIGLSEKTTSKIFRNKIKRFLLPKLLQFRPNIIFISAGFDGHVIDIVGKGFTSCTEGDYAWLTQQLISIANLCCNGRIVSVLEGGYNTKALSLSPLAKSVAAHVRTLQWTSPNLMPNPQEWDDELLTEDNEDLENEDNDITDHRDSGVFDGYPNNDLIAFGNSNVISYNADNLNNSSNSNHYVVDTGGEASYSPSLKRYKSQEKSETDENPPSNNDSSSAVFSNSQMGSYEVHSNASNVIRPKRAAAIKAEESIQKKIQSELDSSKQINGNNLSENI

[2] = test system: Pf lipase (Pseudomonas fluorescens lipase); assay: fluorescent esterase assay; format: biochemical; details: pH 6.8, 25 °C, 1 mM MgCl2
How it was run: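 Commercial lipase, stored in glycerol-containing buffer at −20 °C, was used at 4.6 nM final. Acetyl, propionyl or butyryl 4-methylumbelliferyl esters were freshly diluted in ice-cold buffer (137 mM NaCl, 2.7 mM KCl). Reactions ran at 25 °C, with fluorescence (Ex 355, Em 444) read every minute and converted via a 4-methylumbelliferone standard curve. No-protein backgrounds were subtracted, and 10-min points were used. Km came from non-linear fits of duplicate/triplicate reactions.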

[3] = biological target: T1, MBP-CpHDAC3 (recombinant CpHDAC3); assay: Fluor de Lys fluorogenic deacetylase assay; format: biochemical; details: pH 8.1, 20 °C, 1 mM MgCl2
[4] = substrate: CC(=O)Oc1ccc2c(C)cc(=O)oc2c1; assay: fluorescent esterase assay; format: biochemical, Cryptosporidium parvum; details: pH 6.8, 25 °C, 1 mM MgCl2
[5] = substrate: CCC(=O)Oc1ccc2c(C)cc(=O)oc2c1; assay: fluorescent esterase assay; format: biochemical, Cryptosporidium parvum; details: pH 6.8, 25 °C, 1 mM MgCl2

`CC(/C=C/C(=O)NO)=C\[C@@H](C)C(=O)c1ccc(N(C)C)cc1` [Trichostatin A] gave an IC50 [1] of 18 ± 1.3 nM.

For `CC(=O)Oc1ccc2c(C)cc(=O)oc2c1` [4-methylumbelliferyl-acetate], the Km ([2]; read-out: Acetyl esterase / Km) was 230 ± 48 µM.

`C=C[C@@H](O)[C@@H]1O[C@H]1/C=C/[C@@H]1O[C@H]1[C@@H](C)O` [Depudecin] was tested, and the IC50 [1] was 86 ± 2.4 nM.

In the case of Fluor de Lys substrate, the Km [3] is reported as 61 ± 3.4 µM.

In the case of `CCCC(=O)Oc1ccc2c(C)cc(=O)oc2c1` [4-methylumbelliferyl-butyrate], the Km ([2]; read-out: Butyryl esterase / Km) is reported as 260 ± 30 µM.

Molecule `Cn1cc(C(=O)Cc2ccccc2)cc1C=CC(=O)NO` [APHA 8] has an IC50 [1] of 310 ± 1.2 nM.

Work on `CCC(=O)Oc1ccc2c(C)cc(=O)oc2c1` [4-methylumbelliferyl-propionate] yielded a Km ([2]; read-out: Propionyl esterase / Km) of 710 ± 390 µM.

`O=C(CCCCCCC(=O)Nc1ccccc1)NO` [Vorinostat] was tested, and the IC50 [1] was 89 ± 7.9 nM.

B1: MBP-CpHDAC3 (recombinant CpHDAC3) (Cryptosporidium parvum Iowa II) (protein)
chain: MDPDKSLNDHQLNIKQDEVSLQSLPIDNDLNLDHSQNNSQNIDIFTVNADTINDSKDQNSTNELNMEVISDQKSTNQSEDFGSRSNLDQLIKYPLLDSFNPKPGFFQKLIHSRDSKTLKEYIFSPMRCIINDRDSSGCTALHIALLNAYPEMLEILLSCQSEDLRPNNSTENTYIAGDSLSNTAYQNNNIIPIDLSIPYAGIPISHLVLCKAIFPERYEDCMNCLYLLLPFTLTHGTSQNVSWLDINATDQLGITALHLACSFGDSKIVSLLLEYGALANISDLNNDEPIHHAISSRDPDTLSVMLSSGGADPLKETTCTANLIKCCIDKSAWRCLHTLLTDSEYQQHPISESEYDLLSFHAQKLGLGSEFERVFSIAVEIATNDESEQRRVGINESLIADGPSMGLASTRIFTHGCCIDHISLPEPMDMPIRRSKLVNKIPENPTRMEVLVKPNVGILKSNEFSLLQWTESCKPAILSDILRVHDWAYVRLLQHKVEESRLIWDQRPFLTGSIDDDTQLTPGSWKAALHASGSVINAVDCVCRGENRNAFCAIRPPGHHLGTWGAAQTVGTDEGIPSGSQGFCLLNNVAIGAAYCRYTYSNLGISKIAIIDFDVHHGNGTEQIVRNASPGNRKIKTLFNPVPGINLDLEQDISYYKIWRDELDAENIFFSSVHAYDGTFYPGTGPDQCISKPNIINIGLSEKTTSKIFRNKIKRFLLPKLLQFRPNIIFISAGFDGHVIDIVGKGFTSCTEGDYAWLTQQLISIANLCCNGRIVSVLEGGYNTKALSLSPLAKSVAAHVRTLQWTSPNLMPNPQEWDDELLTEDNEDLENEDNDITDHRDSGVFDGYPNNDLIAFGNSNVISYNADNLNNSSNSNHYVVDTGGEASYSPSLKRYKSQEKSETDENPPSNNDSSSAVFSNSQMGSYEVHSNASNVIRPKRAAAIKAEESIQKKIQSELDSSKQINGNNLSENI
With B1 the Km [4] was 89 ± 18 µM, the kcat [4] was 0.01 ± 0.00089 s⁻¹ and the Km [5] was 77 ± 30 µM. It also gave a kcat [5] of 0.00058 ± 9.2e-05 s⁻¹.
